Experimental data taken from ChEMBL document CHEMBL5705890, “Antitumor activity of an allosteric inhibitor of centromere-associated protein-E” (Proc Natl Acad Sci U S A, 2010).

Columns and labels:
Type in all cases: functional
A101D = test: Anticancer activity against human A101D cells assessed as cell growth inhibition measured after 72 hrs by DAPI staining based analysis
In short: (§1)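 Cells were seeded and, after 24 h, DNA content was read as T0. Cells were then exposed to varying drug concentrations for a further 72 h (T72). Fixed cells were DAPI-stained and DNA content measured by automated imaging. T72 values were normalized to T0. GI50 is the concentration giving 50% growth inhibition between T0 and Ymax, obtained by curve fitting.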

AGS = test: Anticancer activity against human AGS cells assessed as cell growth inhibition measured after 72 hrs by DAPI staining based analysis; in short: as §1
BT-20 = test: Anticancer activity against human BT-20 cells assessed as cell growth inhibition measured after 72 hrs by DAPI staining based analysis
In short: (§2)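 Cells were seeded, and DNA content at 24 h after seeding (T0) was read by imaging of fixed, DAPI-stained cells. Cells were then exposed to a range of drug concentrations for a further 72 h (T72) and DNA content was read again. T72 values were normalized to T0, and GI50 was taken from curve fits as the concentration giving 50% growth inhibition relative to T0 and Ymax.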

[1] = Anticancer activity against human C32TG cells assessed as cell growth inhibition measured after 72 hrs by DAPI staining based analysis; in short: as §2
CAL-54 = test: Anticancer activity against human CAL-54 cells assessed as cell growth inhibition measured after 72 hrs by DAPI staining based analysis; in short: as §2
CESS = test: Anticancer activity against human CESS cells assessed as cell growth inhibition measured after 72 hrs by DAPI staining based analysis; in short: as §2
H4 = test: Anticancer activity against human H4 cells assessed as cell growth inhibition measured after 72 hrs by DAPI staining based analysis
In short: (§3)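 Cells seeded, DAPI-stained DNA content of fixed cells read by imaging 24 h after seeding (T0), and again after a further 72 h exposure to a range of drug concentrations (T72). T72 values were normalized to T0. Curve fits gave the concentration producing 50% growth inhibition relative to T0 and Ymax (GI50).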

HCC1143 = test: Anticancer activity against human HCC1143 cells assessed as cell growth inhibition measured after 72 hrs by DAPI staining based analysis; in short: as §3
HCT-8 = test: Anticancer activity against human HCT-8 cells assessed as cell growth inhibition measured after 72 hrs by DAPI staining based analysis
HuT78 = test: Anticancer activity against human HuT78 cells assessed as cell growth inhibition measured after 72 hrs by DAPI staining based analysis
LS-1034 [2] = test: Anticancer activity against human LS1034 cells assessed as cell growth inhibition measured after 72 hrs by DAPI staining based analysis
MC-IXC = test: Anticancer activity against human MC-IXC cells assessed as cell growth inhibition measured after 72 hrs by DAPI staining based analysis
NCI-H187 = test: Anticancer activity against human NCI-H187 cells assessed as cell growth inhibition measured after 72 hrs by DAPI staining based analysis
NCI-H295R = test: Anticancer activity against human NCI-H295R cells assessed as cell growth inhibition measured after 72 hrs by DAPI staining based analysis
SK-N-AS = test: Anticancer activity against human SK-N-AS cells assessed as cell growth inhibition measured after 72 hrs by DAPI staining based analysis
SNU-475 = test: Anticancer activity against human SNU-475 cells assessed as cell growth inhibition measured after 72 hrs by DAPI staining based analysis
ST486 [3] = test: Anticancer activity against human ST486 cells assessed as cell growth inhibition measured after 72 hrs by DAPI staining based analysis
SW1088 = test: Anticancer activity against human SW1088 cells assessed as cell growth inhibition measured after 72 hrs by DAPI staining based analysis
T-24 = test: Anticancer activity against human T24 cells assessed as cell growth inhibition measured after 72 hrs by DAPI staining based analysis
T84 = test: Anticancer activity against human T84 cells assessed as cell growth inhibition measured after 72 hrs by DAPI staining based analysis
THP-1 = test: Anticancer activity against human THP-1 cells assessed as cell growth inhibition measured after 72 hrs by DAPI staining based analysis
TK-10 = test: Anticancer activity against human TK-10 cells assessed as cell growth inhibition measured after 72 hrs by DAPI staining based analysis
ARH-77 = test: Anticancer activity against human ARH-77 cells assessed as cell doubling measured for 72 hrs by DAPI staining based analysis
[4] = Anticancer activity against human BC1 cells assessed as cell doubling measured for 72 hrs by DAPI staining based analysis
[5] = Anticancer activity against human BC-2 cells assessed as cell doubling measured for 72 hrs by DAPI staining based analysis
[6] = Anticancer activity against human C4-1 cells assessed as cell doubling measured for 72 hrs by DAPI staining based analysis
CCF-STTG1 = test: Anticancer activity against human CCF-STTG1 cells assessed as cell doubling measured for 72 hrs by DAPI staining based analysis
In short: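 Cell-growth inhibition in 384-well plates. DNA content of fixed cells stained with DAPI was read by automated imaging 24 h after seeding (T0) and again after a further 72 h exposure to varying drug concentrations (T72). T72 values were normalized to T0, and curves were fitted to give the concentration causing 50% growth inhibition relative to T0 and Ymax (GI50).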

DBTRG-05MG = test: Anticancer activity against human DBTRG-05MG cells assessed as cell doubling measured for 72 hrs by DAPI staining based analysis
DU-145 = test: Anticancer activity against human DU-145 cells assessed as cell doubling measured for 72 hrs by DAPI staining based analysis
LS-1034 [7] = test: Anticancer activity against human LS1034 cells assessed as cell doubling measured for 72 hrs by DAPI staining based analysis
NCI-H2171 = test: Anticancer activity against human NCI-H2171 cells assessed as cell doubling measured for 72 hrs by DAPI staining based analysis
OV-90 = test: Anticancer activity against human OV-90 cells assessed as cell doubling measured for 72 hrs by DAPI staining based analysis
SNU-16 = test: Anticancer activity against human SNU-16 cells assessed as cell doubling measured for 72 hrs by DAPI staining based analysis
ST486 [8] = test: Anticancer activity against human ST486 cells assessed as cell doubling measured for 72 hrs by DAPI staining based analysis
COLO 205 = test: Antitumor activity against human COLO 205 cells in xenograft model assessed as difference between median time to endpoint time of treated versus control group at 125 mg/kg
HCT-116 = test: Antitumor activity against human HCT-116 cells in xenograft model assessed as difference between median time to endpoint time of treated versus control group at 125 mg/kg
SK-OV-3 = test: Antitumor activity against human SK-OV-3 cells in xenograft model assessed as difference between median time to endpoint time of treated versus control group at 62.5 mg/kg
A549 = test: Antitumor activity against human A549 cells in xenograft model assessed as tumor growth delay at 62.5 mg/kg relative to control

CC(C)Oc1ccc(C(=O)N[C@H](CNC(=O)CN(C)C)Cc2ccc(-c3cn4cccc([C@H](C)O)c4n3)cc2)cc1Cl [GSK-923295A]
GI50 (A101D): 17 nM | GI50 (AGS): 29 nM | GI50 (BT-20): 32 nM | GI50 [1]: 28 nM | GI50 (CAL-54): 49 nM | GI50 (CESS): 19 nM | GI50 (H4): 31 nM | GI50 (HCC1143): 27 nM | GI50 (HCT-8): 35 nM | GI50 (HuT78): 40 nM | GI50 (LS-1034 [2]): 97 nM | GI50 (MC-IXC): 27 nM | GI50 (NCI-H187): 68 nM | GI50 (NCI-H295R): 298 nM | GI50 (SK-N-AS): 38 nM | GI50 (SNU-475): 26 nM | GI50 (ST486 [3]): 26 nM | GI50 (SW1088): 32 nM | GI50 (T-24): 45 nM | GI50 (T84): 75 nM | GI50 (THP-1): 12 nM | GI50 (TK-10): 49 nM | Activity (ARH-77): 1.62 | Activity [4]: 3.65 | Activity [5]: 1.94 | Activity [6]: 2.93 | Activity (CCF-STTG1): 1.2 | Activity (DBTRG-05MG): 1.33 | Activity (DU-145): 2.25 | Activity (LS-1034 [7]): 1.73 | Activity (NCI-H2171): 1.39 | Activity (OV-90): 1.87 | Activity (SNU-16): 2.92 | Activity (ST486 [8]): 2.46 | Time (COLO 205): >74 days | Time (HCT-116): 10.4 days | Time (SK-OV-3): 71.6 days | Activity (A549): 11%
